# In ChEMBL document CHEMBL1131093, “ATP-Citrate lyase as a target for hypolipidemic intervention. 2. Synthesis and evaluation of (3R,5S)-omega-substituted-3-carboxy-3, 5-dihydroxyalkanoic acids and their gamma-lactone prodrugs as inhibitors of the enzyme in vitro and in vivo” (J Med Chem, 1998):
# Legend:
# ATP-citrate synthase [1] = biological target: T1, ATP-citrate synthase (Homo sapiens, UniProt P53396); assay: Inhibitory activity against human recombinant ATP-Citrate Lyase (ACL) enzyme
# T1 sequence (P53396 whole entry): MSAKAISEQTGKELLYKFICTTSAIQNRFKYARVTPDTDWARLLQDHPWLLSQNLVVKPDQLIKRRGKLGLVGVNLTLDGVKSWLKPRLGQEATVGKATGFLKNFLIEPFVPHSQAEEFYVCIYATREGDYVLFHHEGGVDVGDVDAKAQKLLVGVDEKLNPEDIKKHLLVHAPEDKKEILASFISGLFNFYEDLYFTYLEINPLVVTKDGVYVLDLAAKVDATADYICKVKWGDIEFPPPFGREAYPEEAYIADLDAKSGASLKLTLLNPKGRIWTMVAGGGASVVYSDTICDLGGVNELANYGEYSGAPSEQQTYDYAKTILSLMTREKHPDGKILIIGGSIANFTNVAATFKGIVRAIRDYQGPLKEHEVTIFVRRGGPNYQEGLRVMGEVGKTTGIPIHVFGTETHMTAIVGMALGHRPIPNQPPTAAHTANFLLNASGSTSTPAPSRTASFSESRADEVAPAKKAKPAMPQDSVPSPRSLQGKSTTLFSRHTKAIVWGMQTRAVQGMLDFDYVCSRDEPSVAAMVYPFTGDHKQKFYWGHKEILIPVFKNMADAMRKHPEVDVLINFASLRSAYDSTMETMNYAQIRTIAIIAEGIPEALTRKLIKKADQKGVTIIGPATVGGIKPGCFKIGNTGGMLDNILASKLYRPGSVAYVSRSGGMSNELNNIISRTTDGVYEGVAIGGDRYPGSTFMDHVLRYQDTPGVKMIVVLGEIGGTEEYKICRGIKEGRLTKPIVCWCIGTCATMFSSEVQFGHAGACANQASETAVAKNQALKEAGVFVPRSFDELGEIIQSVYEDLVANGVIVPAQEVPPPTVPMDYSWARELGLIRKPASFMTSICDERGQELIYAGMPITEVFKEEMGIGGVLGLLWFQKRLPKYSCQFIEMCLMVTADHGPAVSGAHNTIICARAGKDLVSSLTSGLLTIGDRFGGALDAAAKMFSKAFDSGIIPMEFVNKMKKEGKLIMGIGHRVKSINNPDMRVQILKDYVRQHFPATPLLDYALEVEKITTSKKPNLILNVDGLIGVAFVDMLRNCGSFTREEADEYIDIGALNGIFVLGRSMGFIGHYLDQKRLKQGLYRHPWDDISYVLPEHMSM
# In short: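 Human recombinant ATP-citrate lyase was used. Lactone intermediates were hydrolysed with aqueous NaOH to the hydroxy acid before being added to the enzyme buffer mix. Potency was reported as the reversible Ki.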
# ATP-citrate synthase [2] = biological target: T2, ATP-citrate synthase (Rattus norvegicus, UniProt P16638); assay: Inhibitory activity was tested against ATP-Citrate Lyase (ACL) enzyme in rat
# T2 sequence (P16638 whole entry): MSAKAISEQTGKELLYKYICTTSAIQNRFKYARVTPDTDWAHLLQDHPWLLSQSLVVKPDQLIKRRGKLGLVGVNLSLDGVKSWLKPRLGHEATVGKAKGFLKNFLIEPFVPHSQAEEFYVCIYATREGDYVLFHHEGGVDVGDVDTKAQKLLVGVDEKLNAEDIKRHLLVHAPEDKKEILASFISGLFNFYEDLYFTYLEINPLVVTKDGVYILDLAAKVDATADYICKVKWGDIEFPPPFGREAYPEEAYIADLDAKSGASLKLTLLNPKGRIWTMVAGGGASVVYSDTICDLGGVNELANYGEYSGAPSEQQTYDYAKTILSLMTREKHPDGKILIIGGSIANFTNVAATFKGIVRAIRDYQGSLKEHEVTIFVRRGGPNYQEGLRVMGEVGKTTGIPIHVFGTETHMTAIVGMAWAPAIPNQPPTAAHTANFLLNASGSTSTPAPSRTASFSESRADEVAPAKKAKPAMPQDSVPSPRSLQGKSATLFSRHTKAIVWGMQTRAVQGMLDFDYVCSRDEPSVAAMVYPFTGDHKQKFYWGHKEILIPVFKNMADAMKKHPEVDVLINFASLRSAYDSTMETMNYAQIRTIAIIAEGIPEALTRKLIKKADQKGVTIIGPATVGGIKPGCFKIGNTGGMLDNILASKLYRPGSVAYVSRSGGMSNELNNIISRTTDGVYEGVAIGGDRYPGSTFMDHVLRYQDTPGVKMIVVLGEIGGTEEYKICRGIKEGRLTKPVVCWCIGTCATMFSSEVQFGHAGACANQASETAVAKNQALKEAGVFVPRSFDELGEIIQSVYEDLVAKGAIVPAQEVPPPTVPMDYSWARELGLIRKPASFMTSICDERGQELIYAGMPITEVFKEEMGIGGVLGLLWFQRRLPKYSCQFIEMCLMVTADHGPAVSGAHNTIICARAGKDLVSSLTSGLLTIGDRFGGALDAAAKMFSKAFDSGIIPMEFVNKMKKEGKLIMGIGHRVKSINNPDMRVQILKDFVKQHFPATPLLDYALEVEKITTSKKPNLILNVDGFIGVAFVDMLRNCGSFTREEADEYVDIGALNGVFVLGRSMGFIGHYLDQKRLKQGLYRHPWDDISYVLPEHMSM
# ATP-citrate synthase [3] = biological target: T2, ATP-citrate synthase; assay: Inhibitory activity was tested against rat ATP-Citrate Lyase (ACL) enzyme
# Rattus norvegicus [4] = assay: % Reduction of plasma triglyceride in the rat was measured at dose 37.5 mg/kg/d; assay type: functional
# In short: (§1)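 Male Sprague-Dawley rats were kept on a reverse 12 h light/12 h dark cycle with free access to RM1 powdered diet and water. Compound was given orally by gavage as two doses 24 h apart. Blood was drawn mid dark cycle, 4 h after the second dose, into EDTA. Plasma was separated at 1500g for 15 min. Triglyceride was measured enzymatically (GPO-PAP) and reported as % reduction from control.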
# Rattus norvegicus [5] = assay: % Reduction of plasma triglyceride in the rat was measured at dose 75 mg/kg/d; assay type: functional; in short: as §1
# [6] = biological target: T3, ATP-citrate synthase (Homo sapiens) (UniProt P53396); assay: Inhibitory activity was tested against human recombinant ATP-Citrate Lyase (ACL) enzyme at 100 uM
# T3 sequence (whole entry): T1 sequence (P53396 whole entry)
# HepG2 [7] = assay: Inhibition of fatty acid synthesis in HepG2 cells was measured at 10 uM concentration.; assay type: functional, Homo sapiens; parameters: scale not given: the % may be the effect or the level left
# In short: (§2)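 Compounds were applied to HepG2 cells as their γ-lactone prodrugs. De novo cholesterol synthesis, fatty acid synthesis and cellular ATP levels were each expressed as % of control. Significance was marked at p < 0.001.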
# HepG2 [8] = assay: Inhibition of fatty acid synthesis in HepG2 cells was measured at 3 uM concentration.; assay type: functional, Homo sapiens; parameters: scale not given: the % may be the effect or the level left; in short: as §2
# HepG2 [9] = assay: Inhibition of ATP levels in HepG2 cells was measured at 10 uM concentration.; assay type: functional, Homo sapiens; parameters: scale not given: the % may be the effect or the level left; in short: as §2
# HepG2 [10] = assay: Inhibition of cholesterol synthesis in HepG2 cells was measured at 10 uM concentration.; assay type: functional, Homo sapiens; parameters: scale not given: the % may be the effect or the level left; in short: as §2
# HepG2 [11] = assay: Inhibition of cholesterol synthesis in HepG2 cells was measured at 3 uM concentration.; assay type: functional, Homo sapiens; parameters: scale not given: the % may be the effect or the level left; in short: as §2
# HepG2 [12] = assay: Inhibition of ATP levels in HepG2 cells was measured at 3 uM concentration.; assay type: functional, Homo sapiens; parameters: scale not given: the % may be the effect or the level left; in short: as §2
Structure (SMILES),Ki (ATP-citrate synthase [1]),other results
O=C(O)C[C@@](O)(C[C@H](O)CCCCCCn1ccc2cc(Cl)ccc21)C(=O)O,3200 nM,
O=C(O)C[C@@](O)(CCCCCCCCc1ccc(Cl)cc1Cl)C(=O)O,,Ki (ATP-citrate synthase [2]): 2.9 µM
COc1cc(Cl)ccc1CCCCCC[C@@H](O)C[C@](O)(CC(=O)O)C(=O)O,19000 nM,
Cc1cc2cc(Cl)ccc2n1CCCCC[C@@H](O)C[C@](O)(CC(=O)O)C(=O)O,13000 nM,
COc1ccc(-c2cc(Cl)ccc2CCCCCC[C@@H](O)C[C@](O)(CC(=O)O)C(=O)O)cc1,5100 nM,
O=C(O)C[C@@](O)(C[C@H](O)CCCCn1ccc2cc(Cl)ccc21)C(=O)O,160000 nM,
O=C(O)C[C@@](O)(C[C@H](O)CCCCCCc1ccc(Cl)cc1-c1ccc(Cl)cc1)C(=O)O,5000 nM,
O=C(O)C[C@@](O)(C[C@H](O)CCCCCCc1ccc(Cl)cc1-n1cccc1)C(=O)O,3900 nM,
O=C(O)C[C@@]1(O)C[C@@H](CCCCCn2c3ccccc3c3cc(Cl)ccc32)OC1=O,,Reduction (Rattus norvegicus [4]): 16%; Reduction (Rattus norvegicus [5]): 33%
O=C(O)C[C@@](O)(C[C@H](O)CCCCCn1ccc2cc(Cl)ccc21)C(=O)O,3500 nM,
O=C(O)C[C@](O)(C(=O)O)[C@@H](O)CCCCCCCc1ccc(Cl)cc1Cl,5700 nM,
O=C(O)C[C@@](O)(C[C@H](O)CCCCCCc1ccc(Cl)cc1-c1ccc(Cl)cc1Cl)C(=O)O,21000 nM,
Cc1ccc(C)n1-c1cc(Cl)ccc1CCCCCC[C@@H](O)C[C@](O)(CC(=O)O)C(=O)O,,inhibition [6]: 67%
O=C(O)C[C@@]1(O)C[C@@H](CCCCCCc2ccc(Cl)cc2Cl)OC1=O,,Control (HepG2 [7]): 74%; Control (HepG2 [8]): 114%; Control (HepG2 [9]): 97%; Reduction (Rattus norvegicus [4]): 31%; Reduction (Rattus norvegicus [5]): 56%; Control (HepG2 [10]): 53%; Control (HepG2 [11]): 98%; Control (HepG2 [12]): 97%
O=C(O)C[C@@]1(O)C[C@@H](CCCCCCc2ccc(Cl)cc2COc2ccccc2)OC1=O,,Reduction (Rattus norvegicus [4]): 22%; Reduction (Rattus norvegicus [5]): 34%
N[C@H](C(=O)O)[C@@](O)(CC(=O)O)C(=O)O,,Ki (ATP-citrate synthase [2]): 11 µM
O=C(O)C[C@@](O)(C[C@H](O)CCCCCn1ccc2ccc(Cl)cc21)C(=O)O,41000 nM,
O=C(O)C[C@@](O)(C[C@H](O)CCCCCCc1ccc(Cl)cc1O)C(=O)O,,inhibition [6]: 24%
O=C(O)C[C@@](O)(C[C@H](O)CCCCCn1cc([N+](=O)[O-])c2cc(Cl)ccc21)C(=O)O,64000 nM,
O=C(O)C[C@](O)(C(=O)O)[C@@H](O)CCCCCCCCc1ccc(Cl)cc1Cl,18000 nM,
Cc1cn(CCCCC[C@@H](O)C[C@](O)(CC(=O)O)C(=O)O)c2ccc(Cl)cc12,9500 nM,
O=C(O)C[C@@](O)(CC(=O)CCCCCCc1ccc(Cl)cc1Cl)C(=O)O,,Ki (ATP-citrate synthase [3]): 1200 nM
O=C(O)C[C@@](O)(C[C@H](O)CCCCCn1cc(-c2ccccc2)c2cc(Cl)ccc21)C(=O)O,11000 nM,
O=C(O)C[C@@]1(O)C[C@@H](CCCCCC2c3ccccc3-c3cc(Cl)ccc32)OC1=O (some centres undefined),,Reduction (Rattus norvegicus [4]): 5%; Reduction (Rattus norvegicus [5]): 16%

# The remaining compounds from weak to strong by Ki (ATP-citrate synthase [1]), led by results:
Ki (ATP-citrate synthase [1]),Structure (SMILES),other results
2900 nM,O=C(O)C[C@@](O)(C[C@H](O)CCCCCn1cc(Cc2ccccc2)c2cc(Cl)ccc21)C(=O)O,
2900 nM,O=C(O)C[C@@](O)(C[C@H](O)CCCCCn1c2c(c3cc(Cl)ccc31)CCCC2)C(=O)O,
2700 nM,O=C(O)C[C@@](O)(C[C@H](O)CCCCCCc1ccc(Cl)cc1-c1ccc(F)cc1)C(=O)O,
2700 nM,Cc1ccc(-c2cc(Cl)ccc2CCCCCC[C@@H](O)C[C@](O)(CC(=O)O)C(=O)O)cc1,
2000 nM,O=C(O)C[C@@](O)(C[C@@H](O)CCCCCCc1ccc(Cl)cc1Cl)C(=O)O,
1800 nM,O=C(O)C[C@@](O)(C[C@H](O)CCCCCn1ccc2cc(Cl)cc(Cl)c21)C(=O)O,
1100 nM,O=C(O)C[C@@](O)(C[C@H](O)CCCCCCc1ccc(Cl)cc1OCc1ccccc1)C(=O)O,
880 nM,O=C(O)C[C@@](O)(C[C@H](O)CCCCCCc1ccc(Cl)cc1Cl)C(=O)O (stereo in doubt; (+)-45),Ki (ATP-citrate synthase [3]): 700 nM
770 nM,O=C(O)C[C@@](O)(C[C@H](O)CCCCCCc1ccc(Cl)cc1Cl)C(=O)O (stereo in doubt; (-)-45),Ki (ATP-citrate synthase [3]): 700 nM
750 nM,O=C(O)C[C@@](O)(C[C@H](O)CCCCCCc1ccc(Cl)cc1-c1ccccc1)C(=O)O,
710 nM,O=C(O)C[C@@](O)(C[C@H](O)CCCCCn1c2ccccc2c2cc(Cl)ccc21)C(=O)O,
620 nM,O=C(O)[C@@H](O)[C@@](O)(C[C@H](O)CCCCCCc1ccc(Cl)cc1Cl)C(=O)O,
580 nM,Cc1cn(-c2cc(Cl)ccc2CCCCCC[C@@H](O)C[C@](O)(CC(=O)O)C(=O)O)cc1C (stereo in doubt; (+)-58),
550 nM,O=C(O)[C@H](O)[C@@](O)(C[C@H](O)CCCCCCc1ccc(Cl)cc1Cl)C(=O)O,
370 nM,O=C(O)C[C@@](O)(C[C@H](O)CCCCCn1c(-c2ccccc2)cc2cc(Cl)ccc21)C(=O)O,
340 nM,Cc1cn(-c2cc(Cl)ccc2CCCCCC[C@@H](O)C[C@](O)(CC(=O)O)C(=O)O)cc1C (stereo in doubt; (-)-58),
300 nM,Cc1cn(-c2cc(Cl)ccc2CCCCCC[C@@H](O)C[C@](O)(CC(=O)O)C(=O)O)cc1C (stereo in doubt; 58),
220 nM,O=C(O)C[C@@](O)(C[C@H](O)CCCCCC1c2ccccc2-c2cc(Cl)ccc21)C(=O)O (some centres undefined),
